# Test results: ChEMBL document CHEMBL1128479, “Synthesis and structure-activity relationships of stilbene retinoid analogs substituted with heteroaromatic carboxylic acids” (J Med Chem, 1995)
# How the values were obtained:
# [1] = target: T1, Retinoic acid receptor beta (Homo sapiens, UniProt P10826); test: Transcriptional activation of Retinoic acid receptor RAR beta
# T1 sequence (P10826 whole entry): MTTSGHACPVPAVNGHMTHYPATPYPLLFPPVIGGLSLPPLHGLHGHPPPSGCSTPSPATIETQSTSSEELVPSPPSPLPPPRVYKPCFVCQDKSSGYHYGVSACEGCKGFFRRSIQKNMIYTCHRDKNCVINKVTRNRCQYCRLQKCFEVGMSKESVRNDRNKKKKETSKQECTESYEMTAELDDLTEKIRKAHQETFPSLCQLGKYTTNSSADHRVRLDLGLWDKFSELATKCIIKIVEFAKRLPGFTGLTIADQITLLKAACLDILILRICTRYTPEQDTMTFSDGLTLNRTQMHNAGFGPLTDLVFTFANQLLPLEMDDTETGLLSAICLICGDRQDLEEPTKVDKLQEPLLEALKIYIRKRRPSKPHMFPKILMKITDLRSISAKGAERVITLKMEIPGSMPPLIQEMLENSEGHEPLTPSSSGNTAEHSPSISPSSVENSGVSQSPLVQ
# [2] = target: T2, Retinoic acid receptor RXR-alpha (Homo sapiens, UniProt P19793); test: Transcriptional activation of Retinoid X receptor RXR alpha
# T2 sequence (P19793 whole entry): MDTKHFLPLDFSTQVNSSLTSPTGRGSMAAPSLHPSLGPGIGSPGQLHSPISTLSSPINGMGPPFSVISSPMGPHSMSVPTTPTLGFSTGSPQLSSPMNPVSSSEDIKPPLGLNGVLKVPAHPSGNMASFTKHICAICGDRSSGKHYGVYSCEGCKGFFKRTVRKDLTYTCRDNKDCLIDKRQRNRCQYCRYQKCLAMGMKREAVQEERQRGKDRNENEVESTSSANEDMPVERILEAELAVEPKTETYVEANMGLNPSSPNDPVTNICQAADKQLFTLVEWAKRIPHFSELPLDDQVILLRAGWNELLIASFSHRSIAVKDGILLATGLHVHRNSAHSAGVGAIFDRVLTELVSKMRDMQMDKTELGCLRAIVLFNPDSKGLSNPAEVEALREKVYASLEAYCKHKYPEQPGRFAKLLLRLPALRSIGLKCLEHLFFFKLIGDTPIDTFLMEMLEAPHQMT
# [3] = target: T3, Retinoic acid receptor alpha (Homo sapiens, UniProt P10276); test: Transcriptional activation of Retinoic acid receptor RAR alpha
# T3 sequence (P10276 whole entry): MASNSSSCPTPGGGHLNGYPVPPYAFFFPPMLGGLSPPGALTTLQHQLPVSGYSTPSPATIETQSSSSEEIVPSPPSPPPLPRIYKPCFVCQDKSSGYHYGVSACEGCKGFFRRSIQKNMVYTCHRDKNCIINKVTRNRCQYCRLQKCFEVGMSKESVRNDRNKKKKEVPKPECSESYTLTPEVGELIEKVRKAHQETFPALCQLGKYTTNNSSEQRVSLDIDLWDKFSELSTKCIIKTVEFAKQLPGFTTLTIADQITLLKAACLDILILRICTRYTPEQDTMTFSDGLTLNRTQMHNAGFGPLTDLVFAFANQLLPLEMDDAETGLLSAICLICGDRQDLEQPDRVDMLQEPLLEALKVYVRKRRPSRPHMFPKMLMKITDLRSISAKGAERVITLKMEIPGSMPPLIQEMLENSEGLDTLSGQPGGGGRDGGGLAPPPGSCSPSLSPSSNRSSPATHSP
# [4] = target: T4, Retinoic acid receptor gamma (Homo sapiens, UniProt P13631); test: Transcriptional activation of Retinoic acid receptor RAR gamma
# T4 sequence (P13631 whole entry): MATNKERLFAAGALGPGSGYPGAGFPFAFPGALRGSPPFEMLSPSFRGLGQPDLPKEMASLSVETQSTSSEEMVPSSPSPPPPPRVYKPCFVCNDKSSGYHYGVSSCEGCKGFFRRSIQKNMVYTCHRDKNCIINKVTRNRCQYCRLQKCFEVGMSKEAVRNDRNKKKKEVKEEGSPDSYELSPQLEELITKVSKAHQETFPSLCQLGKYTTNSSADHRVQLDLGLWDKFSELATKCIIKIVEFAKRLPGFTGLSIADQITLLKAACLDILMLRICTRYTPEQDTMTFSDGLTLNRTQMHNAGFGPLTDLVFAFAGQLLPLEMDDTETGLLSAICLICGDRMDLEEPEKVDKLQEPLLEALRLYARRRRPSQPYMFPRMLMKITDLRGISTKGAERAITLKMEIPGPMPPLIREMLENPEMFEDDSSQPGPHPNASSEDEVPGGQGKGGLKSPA
# Mus musculus [5] = species: Mus musculus; test: In vitro inhibition of chondrogenesis in mouse embryo limb bud cells; format: functional, cell-based
# Outline: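 Micromass cultures of day 11 mouse embryo forelimb bud cells (trypsin-EDTA dissociated, 200 000 cells/spot) in Eagle's MEM + 10% FBS. Retinoids 0.01 ng/mL–10 μg/mL (0.03 nM–30 μM) were added 24 h after plating, with ethanol vehicle (<1%). Cultures ended at 96 h, formalin/cetylpyridinium fixed, and cartilage nodules counted by image scan. Four replicates per concentration; IC50 from logarithmic curve fit.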
# Mus musculus [6] = species: Mus musculus; test: Inhibition of tumor-promoter-induced ornithine decarboxylase in TPA-treated female hairless mice; format: functional
# Outline: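 Retinoids were applied dorsally in 100 μL acetone 1 h before TPA (40 nmol/mouse in acetone). Mice were killed 4 h later, epidermis scraped after 55 °C for 30 s, and homogenate supernatant assayed for ODC by 14CO2 release (benzethonium hydroxide trap). Activity was normalized to protein.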
# HL-60 = test: Transglutaminase activity in HL-60 cdm-1 cells; format: functional, cell-based; settings: Homo sapiens
# Outline: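 Log-phase cells in RPMI 1640 with insulin/transferrin/selenide were pretreated with 1.25% DMSO for 18 h, then resuspended with retinoid or 0.1% ethanol control for 24 h. Lysate Tgase was measured as Ca2+-dependent [3H]putrescine conjugation to N,N-dimethylcasein.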
EC50 [1] [nM],EC50 [2] [nM],EC50 [3] [nM],EC50 [4] [nM],EC50 (HL-60) [nM],Structure (SMILES),IC50 (Mus musculus [5]) [nM],IC80 (Mus musculus [6]) [nmol]
21,105,2690,374,–,C/C(=C\c1ccc(C(=O)O)cn1)c1cc2c(cc1C)C(C)(C)CCC2(C)C,–,–
–,> 10000,–,–,> 1000,C/C(=C\c1ccc(C(=O)O)cc1)c1ccc2c(c1)C(C)(C)CCC2(C)C,0.06,0.08
23,11,> 10000,37,5,C/C(=C\c1ccc(C(=O)O)s1)c1cc2c(cc1C)C(C)(C)CCC2(C)C,15,5.4
> 10000,201,> 10000,> 10000,20,C/C(=C\c1cc(C(=O)O)cs1)c1cc2c(cc1C)C(C)(C)CCC2(C)C,63,> 300
> 10000,> 10000,> 10000,> 10000,–,C/C(=C\c1cccc(C(=O)O)c1)c1cc2c(cc1C)C(C)(C)CCC2(C)C,–,–
> 10000,592,> 10000,> 10000,–,C/C(=C\c1ccc(C(=O)O)o1)c1cc2c(cc1C)C(C)(C)CCC2(C)C,–,–
–,–,–,–,2,CC1=C(/C=C/C(C)=C\C=C\C(C)=C\C(=O)O)C(C)(C)CCC1 [ALITRETINOIN],58,3.6
–,–,–,–,10,C/C(=C\c1ccc(C(=O)O)cc1)c1cc2c(cc1C)C(C)(C)CCC2(C)C,8,1.2
1080,112,> 10000,> 10000,–,C/C(=C\c1csc(C(=O)O)c1)c1cc2c(cc1C)C(C)(C)CCC2(C)C,–,–
–,–,–,–,5,CC1=C(/C=C/C(C)=C/C=C/C(C)=C/C(=O)O)C(C)(C)CCC1 [TRETINOIN],31,1.4
